Data published in PubChem BioAssay AID463143 (The Scripps Research Institute Molecular Screening Center, 2010).
Active and inactive are the calls of the source.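 Rule for the calls: active = fold change in liver X receptor activation above 2; inactive = the rest.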

These molecules were tested against Oxysterols receptor LXR-beta (Homo sapiens) (UniProt P55055) (assay: activation of LXR ligand-binding domain – cell-based, luminescence, single concentration, powder samples, selectivity assay for RORA inverse agonist project, late-stage follow-up (AID 463143)). Conditions: HEK293T GAL4-LXR LBD luciferase reporter, 18-24 h; at 10 µM; active compounds read high.
In short: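 Assay system: HEK293T cells carrying GAL4-LXR ligand-binding-domain fusion plus UAS-luciferase reporter. Compound: single nominal dose of 10 µM per compound. Incubation: 20 h compound exposure after replating from 24 h transfection. Measured by: luminescence. Read-out basis: fold change versus DMSO vehicle. Control set: DMSO-treated cells as vehicle reference. Repeats: six replicates.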

Sequence of Oxysterols receptor LXR-beta (Homo sapiens) (P55055 whole entry, looked up, the tested form may be a part): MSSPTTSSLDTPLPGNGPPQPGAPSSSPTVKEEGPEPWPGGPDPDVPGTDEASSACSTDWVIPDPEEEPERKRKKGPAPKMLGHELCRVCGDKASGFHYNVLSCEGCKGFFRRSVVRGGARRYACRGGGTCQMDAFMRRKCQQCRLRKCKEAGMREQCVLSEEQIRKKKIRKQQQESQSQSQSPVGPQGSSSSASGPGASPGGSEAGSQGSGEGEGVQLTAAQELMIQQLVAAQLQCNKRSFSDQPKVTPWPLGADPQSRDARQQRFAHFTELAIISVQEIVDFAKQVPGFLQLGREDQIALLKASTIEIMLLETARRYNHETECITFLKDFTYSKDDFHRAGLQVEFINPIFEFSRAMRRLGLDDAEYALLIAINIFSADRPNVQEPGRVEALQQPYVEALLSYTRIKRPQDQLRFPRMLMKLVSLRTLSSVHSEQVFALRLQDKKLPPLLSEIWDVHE

Structure (SMILES)	fold change
O=C(Nc1ccc(C(O)(C(F)(F)F)C(F)(F)F)cc1)c1ccc(Cl)cc1	1.15 (inactive)
O=C(Nc1ccc(C(O)(C(F)(F)F)C(F)(F)F)cc1)c1ccc(F)cc1F	1.39 (inactive)
O=C(Nc1ccc(C(O)(C(F)(F)F)C(F)(F)F)cc1)c1ccccc1C(F)(F)F	0.958 (inactive)
O=C(Nc1ccc(C(O)(C(F)(F)F)C(F)(F)F)cc1)c1ccc(F)cc1Cl	1.04 (inactive)
O=C(Nc1ccc(C(O)(C(F)(F)F)C(F)(F)F)cc1)c1c(F)cccc1F	0.937 (inactive)
O=S(=O)(Nc1ccc(C(O)(C(F)(F)F)C(F)(F)F)cc1)c1cccs1	1.39 (inactive)
